# Results from different studies.
# Compare with care: the assays were run in different laboratories.
# Target: SNF-related serine/threonine-protein kinase (SNRK, Homo sapiens, UniProt Q9NRH2)
# One construct used (Q9NRH2 1-765): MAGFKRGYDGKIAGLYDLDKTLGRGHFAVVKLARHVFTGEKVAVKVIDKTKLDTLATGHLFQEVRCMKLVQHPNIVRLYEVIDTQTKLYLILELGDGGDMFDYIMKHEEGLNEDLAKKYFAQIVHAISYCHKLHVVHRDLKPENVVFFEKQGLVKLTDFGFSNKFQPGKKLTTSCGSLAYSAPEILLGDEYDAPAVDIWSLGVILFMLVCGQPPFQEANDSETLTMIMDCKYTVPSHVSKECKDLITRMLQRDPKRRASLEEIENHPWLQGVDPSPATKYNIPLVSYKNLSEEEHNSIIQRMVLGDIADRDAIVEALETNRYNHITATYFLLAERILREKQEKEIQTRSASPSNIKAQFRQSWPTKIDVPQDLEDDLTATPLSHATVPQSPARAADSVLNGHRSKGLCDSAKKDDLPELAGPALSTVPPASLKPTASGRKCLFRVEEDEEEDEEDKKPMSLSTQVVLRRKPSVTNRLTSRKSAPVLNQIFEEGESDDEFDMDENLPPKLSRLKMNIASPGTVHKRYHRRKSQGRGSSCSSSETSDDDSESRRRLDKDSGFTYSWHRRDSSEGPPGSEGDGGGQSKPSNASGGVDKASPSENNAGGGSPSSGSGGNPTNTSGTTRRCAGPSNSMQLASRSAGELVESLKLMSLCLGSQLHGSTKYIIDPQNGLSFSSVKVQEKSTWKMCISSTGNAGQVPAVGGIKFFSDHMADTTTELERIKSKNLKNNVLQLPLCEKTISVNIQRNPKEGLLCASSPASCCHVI
Compound,test,setting,remaining binding
F[C@@H]1CCN(c2nccc(-c3cnn4ncccc34)n2)C1,binding,1 µM,100%
CC(=O)N1CCC(c2ccc(C(=O)NC3=NCCN3)cc2C(F)(F)F)CC1,"cell-free assay, competition with immobilised ligand",1 µM,98%
N[C@H]1CCN(c2nccc(-c3cnn4ncccc34)n2)C1,binding,1 µM,100%
O=C(c1ccc(Nc2ncc(Cl)c(-c3ccc(Cl)s3)n2)cc1)N1CCC(N2CCCC2)CC1,"binding, competition with immobilised ligand",1 µM,87%
CN(c1ccnc(CNc2nc(Nc3ccc4c(c3)CC(=O)N4)ncc2C(F)(F)F)n1)S(C)(=O)=O,"cell-free assay, competition with immobilised ligand",1 µM,85%
CCN1CCN(Cc2ccc(C(=O)Nc3ccc(C)c(Oc4ccc5c(c4)CC(=O)N5)c3)cc2C(F)(F)F)CC1,"binding, competition with immobilised ligand",1 µM,98%
CC(=O)N1CCC(c2ccc(C(=O)NC(=N)N)cc2C(F)(F)F)CC1,"cell-free assay, competition with immobilised ligand",1 µM,100%
CN(C)c1nccc(-c2cnn3ncccc23)n1,binding,1 µM,100%
C[C@@H](c1ccc(-n2cnc3c(N)ncnc32)cc1)N1CCc2nn(C)c(Cc3ccccc3)c2C1=O,"binding, competition with immobilised ligand",0.1 µM,98%
COc1ccc2c(c1)O[C@@H](c1ccc(OC)c(OC)c1)C[C@H]2NC(=O)C1(c2ccc3c(c2)OC(F)(F)O3)CC1,"cell-free assay, competition with immobilised ligand",1 µM,90%
Nc1ncc2c(n1)-c1c([nH]c3ccc(C#CC4CC4)cc13)CCCC2,"binding, competition with immobilised ligand",1 µM,88%
Cc1noc([C@H]2C[C@@H](c3ccc(C(F)(F)F)cc3)CN(C(=O)N3CCS(=O)(=O)C3)C2)n1,"cell-free assay, competition with immobilised ligand",1 µM,100%
O=C(NCC1CCOCC1)c1n[nH]cc1NC(=O)c1c(F)cccc1F,"binding, competition with immobilised ligand",1 µM,84%
FC(F)(F)Oc1cccc(-c2cnc3ccc(-c4ccncc4)nn23)c1,"binding, competition with immobilised ligand",5 µM,71%
C[C@H]1CCN(c2nccc(-c3cnn4ncccc34)n2)C1,binding,1 µM,81%
O=C(c1ccc(Nc2ncc(Cl)c(-c3cc4ccccc4s3)n2)cc1)N1CCC(N2CCCC2)CC1,"binding, competition with immobilised ligand",1 µM,87%
CNC(=O)[C@@H]1CC[C@@H](n2c(-c3ccc4cnccc4c3)nc3ccc(C(=O)NCc4cccc(C(N)=O)c4)cc32)C1,"binding, competition with immobilised ligand",1 µM,100%
CN(C)c1ncc(F)c(-c2cnn3ncccc23)n1,binding,1 µM,100%
CS(=O)(=O)N1CCCC(NC(=O)[C@H](CCC2CCCCC2)NC(=O)c2ccc(CNc3ncnc4c3nnn4-c3ccccc3)cc2)C1 (stereo partly shown),"cell-free assay, competition with immobilised ligand",0.1 µM,81%
COc1ccnn2ncc(-c3ccnc(N(C)C)n3)c12,binding,1 µM,93%
CO[C@@H](C)c1c(Nc2ccc([C@H](N(C)C(=O)C3CCS(=O)(=O)CC3)C(F)(F)F)cc2)cnc2cc(Cl)nn12,"cell-free assay, competition with immobilised ligand",1 µM,100%
O=C(NCCCN1CCOCC1)c1ccc(Nc2ncc(Cl)c(-c3ccc(Cl)s3)n2)cc1,"binding, competition with immobilised ligand",1 µM,100%
